Screens from PubChem.
A selection: hits, their analogues and other compounds. The true share with any hit is near 3.4%.
m5-HT2A agonist – mouse Htr2a agonists via beta-arrestin recruitment, primary screen, cell-based, luminescence | activation, % at 7.6 µM | actives 0.66% (n = 360,000) | CHO-K1 mHTR2A beta-arrestin complementation; percent of 30 µM serotonin response | AID 624169, 2012;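 active = activation above a run cutoff, the mean activation of all tested compounds plus 3 SD, cut at about 14% in these data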
Target sequence (P35363 whole entry, looked up): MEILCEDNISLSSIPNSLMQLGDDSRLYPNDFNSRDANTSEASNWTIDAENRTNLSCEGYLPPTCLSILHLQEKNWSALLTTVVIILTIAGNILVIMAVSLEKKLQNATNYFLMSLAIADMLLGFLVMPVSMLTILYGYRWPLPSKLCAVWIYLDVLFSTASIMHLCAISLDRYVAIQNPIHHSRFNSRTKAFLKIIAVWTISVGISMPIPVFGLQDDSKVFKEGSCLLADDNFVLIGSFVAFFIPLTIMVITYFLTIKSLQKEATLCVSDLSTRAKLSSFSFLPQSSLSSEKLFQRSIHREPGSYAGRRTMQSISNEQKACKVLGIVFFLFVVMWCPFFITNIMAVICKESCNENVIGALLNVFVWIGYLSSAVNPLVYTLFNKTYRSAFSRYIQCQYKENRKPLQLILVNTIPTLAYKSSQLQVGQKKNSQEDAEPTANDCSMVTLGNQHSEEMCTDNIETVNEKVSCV
ANO1 activ – TMEM16A chloride channel activators or potentiators, primary screen, cell-based, HTS; Anoctamin-1 (Mus musculus), Q8BHY3; HEK293 TMEM16A/YFP-H148Q/I152L, iodide quench fluorescence; stronger effect = lower value; B-score at 10 µM; actives 0.3% (n = 340,000); AID 623877, 2012;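 active = fluorescence-ratio B-score plate-corrected deviation score at least 3 library SD below zero, with starting fluorescence score within 5 deviations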;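 note: channel opened by trigger with iodide after compound preincubation; score built on the fluorescence ratio of max minus min over baseline; more negative score means more quench and so TMEM16A activation or potentiation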
TMEM16A inh – TMEM16A chloride channel inhibitors, primary screen, cell-based, HTS | Anoctamin-1 (Mus musculus), Q8BHY3 | HEK293 TMEM16A/YFP iodide influx fluorescence, ionomycin | normalized B-score (activity score, 25-100; higher = stronger inhibition) at 10 µM | actives 1.2% (n = 310,000);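 active = ratio plate-corrected score three or more library SD toward inhibition, starting fluorescence score within five deviations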;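 note: score derived from kinetic fluorescence span divided by baseline fluorescence per well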
MC4R barr agon – MC4R agonists recruiting beta-arrestin, primary screen, cell-based, luminescence, agonist arm of biased-ligand search; U2OS MC4R beta-arrestin complementation; percent of melanotan II response, DMSO zero; activation, % at 8.9 µM; actives 0.98% (n = 360,000);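 active = activation above a per-plate cutoff, the mean activation of sample wells on that plate plus 3 SD, cut at about 8% in these data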
MIN6 prolif – inducers of MIN6 beta-cell proliferation, primary screen, ATP luminescence, uHTS; MIN6 cells proliferation, ATPlite luminescence, 48 h; cells starved in 0.2% serum; 100% = growth in 10% serum; proliferation, % at 10 µM; actives 0.29% (n = 330,000); AID 2380, 2010;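 active = compounds whose signal lies at least 3.5 SD above the mean of all wells on their plate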
MC4R antag cAMP – MC4R antagonists of cAMP signaling, primary screen, cell-based, TR-FRET, antagonist arm of biased-ligand search | MC4R-expressing cells, MTII-stimulated cAMP, LANCE TR-FRET | actives 0.48% (n = 360,000) | Melanocortin receptor 4 (Homo sapiens), P32245 | inhibition, % at 6.5 µM;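 active = inhibition above its plate's cutoff, the mean of tested wells on that plate plus 3 SD, cut at about 29% in these data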
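Assay system: U2OS-MC4R stable cell line; Also added: Melanotan II; Technique: Eu-cAMP/anti-cAMP TR-FRET, emission 671 nm; Times: 30-min compound, 1-h challenge, 1-h detection, room temperature.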
MC4R barr ag – MC4R beta-arrestin agonists, retest, confirmation, cell-based, luminescence, U2OS. shares compounds with MC4R barr agon. U2OS MC4R beta-arrestin recruitment; scaled DMSO 0%, Melanotan II 100%. activation, % at 8.9 µM. actives 31% (n = 2,400). AID 602192, 2012;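 active = mean activation across replicates above the hit cutoff set in the earlier primary screen, cut at about 8% in these data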
MOR-DOR barr ag – agonists of MOR-DOR heterodimerization, counter-screen for MC4R biased agonist project, cell-based, luminescence | actives 5.8% (n = 2,400) | activation, % at 9.2 µM | U2OS PathHunter beta-arrestin, beta-gal luminescence; percent of deltorphin B response, DMSO zero | shares compounds with MC4R barr agon | AID 602194, 2012;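 active = mean activation across replicates exceeds the hit threshold derived in the earlier primary screen, cut at about 18% in these data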
A number is an active result; n = inactive; x = no result shown.

SMILES	m5-HT2A agonist	ANO1 activ	TMEM16A inh	MC4R barr agon	MIN6 prolif	MC4R antag cAMP	MC4R barr ag	MOR-DOR barr ag
CCOC(=O)c1ccn(CSc2c(F)c(F)cc(F)c2F)n1	n	n	x	n	n	n	x	x
OC1(C#Cc2c(-c3ccsc3)oc3ccc(N4CCOCC4)cc23)CCCCC1	n	n	n	13	n	n	n	n
Cc1cc(C)nc(N/N=C/c2sccc2C)n1	n	n	n	n	n	n	x	x
Cc1ccc2[nH]c(=O)c3cc(C(=O)N(CCCOC(C)C)Cc4ccco4)sc3c2c1	n	n	n	35	n	n	34	n
COc1ccc(NC(=O)CN(C)C(=O)C2CC(=O)N(Cc3ccc(C)cc3)C2)cc1 (centres undefined)	n	n	n	n	n	n	x	x
c1ccc(CNc2c3ccccc3nc3ccccc23)cc1	n	n	n	n	n	n	x	x
O=C(CNC(=S)NC(=O)c1ccccc1Br)c1ccccc1	n	n	n	21	n	n	n	n
Cc1ccc2nc(-c3ccc(NC(=O)CSc4nc(N)cc(=O)[nH]4)cc3)sc2c1	n	n	n	13	n	n	n	n
COCCOc1ccc(C(F)(F)F)cc1NC(=O)c1ccc(C)cc1	n	n	n	15	n	n	n	n
O=C1CCc2cc(S(=O)(=O)NCc3ccccc3)cc3c2N1CC3	n	n	n	n	n	n	x	x
Cc1ccc(C(C)C)c(OCCNC(=O)c2ccccc2O)c1	n	n	n	13	n	n	n	n
Clc1ccccn1	n	n	x	n	n	n	x	x
CCOc1cc(/C=N\NC(=O)c2ccc(NC(=O)C(C)(C)C)cc2)ccc1OC(=O)c1cccc(C)c1	n	n	n	18	n	n	n	n
C/C(=C\C=C(C#N)C#N)c1cc(C#N)c(N)o1	n	n	x	14	n	n	57	20
COc1ccccc1NC(=O)Nc1cc(C(C)C)ccc1C	n	n	x	19	n	n	n	n
O=C(CNC(=O)c1cccc(F)c1)NC1CC1	n	n	x	n	n	n	x	x
COc1ccccc1-c1cc(NC(C)=O)c2ncc(-c3cccc(C(F)(F)F)c3)n2c1	n	x	x	25	x	n	22	n
CN(CC(=O)Nc1ccc(Cl)c(C(F)(F)F)c1)C(=O)c1ccc2c(c1)NC(=O)CS2	n	n	x	n	n	n	x	x
Cc1ccc(-c2cc(C(=O)OCC(=O)Nc3cc(C)on3)c3ccccc3n2)c(C)c1	n	n	n	12	n	n	n	n
Cc1cc(NC(=O)CSc2nc(-c3ccc(Cl)cc3)cs2)no1	n	n	n	18	n	n	n	n
CCc1ccc(CCC(=O)Nc2ccc(C(C)=O)cc2)o1	n	n	n	n	n	n	x	x
CCCS(=O)(=O)NC(=O)C1(C)CCN(C(=O)c2ccco2)C1 (centres undefined)	n	x	x	n	x	n	x	x
Cc1cc(NC(=O)c2cccc(Oc3ccccc3)c2)n[nH]1	n	n	n	n	n	n	x	x
Cc1cc(NC(=O)COC(=O)c2oc3c(ccc4ccccc43)c2C)no1	n	n	n	18	n	n	n	n
CCc1ccc(NC(=O)c2ccc3c(c2)C(=O)N(CCOC)C3Nc2ccc(CC)cc2)cc1 (centres undefined)	n	n	n	12	n	n	n	n
SMILES	m5-HT2A agonist	ANO1 activ	TMEM16A inh	MC4R barr agon	MIN6 prolif	MC4R antag cAMP	MC4R barr ag	MOR-DOR barr ag
COc1cccc(Nc2nc(C(N)Cc3ccc(C(F)(F)F)cc3)cs2)n1 (centres undefined)	n	x	x	12	x	n	n	n
NC(=N\N=CCc1ccccc1)/C(N)=N/N=CCc1ccccc1	n	n	x	n	x	n	x	x
COc1cc(-c2cnc3c(NC(C)=O)cc(-c4ccc(N5CCN(C)CC5)cc4)cn23)cc(OC)c1OC	n	x	x	n	x	n	x	x
CSCCC(NC(=O)c1ccccc1Cl)C(=O)NNC(=O)c1ccncc1 (centres undefined)	n	n	n	n	n	n	x	x
Cc1ccc(SCC(=O)Nc2ccc(-c3nnc(-c4ccco4)o3)cc2)cc1	n	n	n	18	n	n	9.1	n
CCOc1ccc(C(=O)Nc2c3c(nn2-c2cccc(Cl)c2)CS(=O)C3)cc1 (centres undefined)	n	n	n	n	n	n	x	x
CCc1cc(C(=O)N/N=C/c2ccc(OC)cc2)c2ccccc2n1	n	n	n	n	n	n	x	x
Cc1ccccc1C(=O)N1CCC(C(=O)Nc2nccs2)CC1	n	n	n	n	n	n	x	x
CCN(CC)C(=O)C1=C(C)N(CCCOC)C(=O)C(CC(=O)NCCc2ccccn2)C1 (centres undefined)	n	x	x	n	x	n	x	x
O=C(Nc1ccccc1)c1cc2ccccc2c(=O)s1	n	n	n	13	n	n	n	n
Cc1cccc(C)c1N1CCN(c2n[nH]c(N)n2)CC1	n	n	n	n	n	n	x	x
Cc1ccc(-c2nnc(-c3ccc(NC(=O)Cc4cccs4)cc3)o2)cc1	n	n	n	36	n	n	22	n
Cc1ccc2c(Cl)cc(Cl)c(OCC(=O)NC(=O)NCc3ccco3)c2n1	n	n	n	11	n	n	n	n
Cc1ccc(CN(C)C(=O)COC(=O)CSc2ccc([N+](=O)[O-])cc2)cc1	n	n	n	n	n	n	x	x
Cc1cc(C)c2sc(N(CCN(C)C)C(=O)c3c(F)cccc3F)nc2c1	n	n	n	n	n	n	x	x
CCOC(=O)c1c(C)[nH]c(C(=O)CSc2ccc(Cl)cc2)c1C	n	n	n	25	n	n	16	n
O=C(NC(c1ccc(F)cc1)c1ccc2ccccc2n1)C1CCN(CCOc2ccc(Cl)cc2Cl)CC1 (centres undefined)	n	x	x	18	x	n	12	n
